Screening results deposited in PubChem by Johns Hopkins Ion Channel Center.
In the library only some 3.5% were active in any assay of this set; here they are far more common.
MrgX1 allo act: allosterically activates human MrgX1 receptor signaling; B-score at 10 µM; Q96LB2; 310,000 compounds, 0.63% hits; MrgX1-HEK293, Fluo-4 calcium flux, FDSS; active compounds read high; AID 588675;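 active = plate-corrected calcium response at least 3 library SD above typical, normal starting fluorescence, not activating the receptor alone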;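 also: compound read alongside a low EC10 to EC30 dose of BAM8-22 agonist; peak minus trough fluorescence over baseline measured at the second addition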
Target sequence (Q96LB2 whole entry, looked up): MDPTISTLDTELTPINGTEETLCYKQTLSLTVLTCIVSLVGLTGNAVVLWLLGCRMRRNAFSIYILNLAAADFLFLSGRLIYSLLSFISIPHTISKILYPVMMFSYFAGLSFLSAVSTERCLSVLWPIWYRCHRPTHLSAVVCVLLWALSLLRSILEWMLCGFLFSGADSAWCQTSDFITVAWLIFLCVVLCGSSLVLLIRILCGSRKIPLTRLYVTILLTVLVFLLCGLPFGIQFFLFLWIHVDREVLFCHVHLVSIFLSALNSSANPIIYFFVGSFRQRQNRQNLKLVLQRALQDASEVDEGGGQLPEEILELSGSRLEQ
RGS4 pot: RGS4 potentiation or activation | B-score at 10 µM | HEK293 M3R/inducible RGS4, carbachol calcium flux Fluo4; active compounds read low | 310,000 compounds, 0.92% hits;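 active = B-score of the integrated calcium signal more than 4 SD below the library mean, with starting fluorescence not abnormally high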;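 also: negative B-score means reduced calcium response which marks RGS4 activation or potentiation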
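Assay system: HEK293 FlpIn-TREx cells, stable M3R, doxycycline-inducible RGS4 / Probe or stimulus: carbachol, ECmax concentration / Times: overnight RGS4 induction, 30 min dye load 37 °C, 20 min compound RT / Signal: kinetic calcium fluorescence imaging with Fluo4-AM dye, 2 µM / Measure: Agonist-evoked peak-minus-minimum fluorescence over baseline, integrated ratio, B score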
MrgX1 agonist: human MrgX1 receptor agonism, primary screen; Q96LB2; MrgX1-HEK293 cells, Fluo-4 calcium fluorescence, agonist mode; active compounds read high; B-score at 10 µM; 310,000 compounds, 0.44% hits;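 active = calcium response B-score plate-corrected fluorescence ratio at least 3 library SD, with starting fluorescence B-score inside 5 SD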
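System: HEK293 cells stably expressing human MrgX1 receptor; Dosing: test compound in the initial addition of three; Schedule: overnight plating, then 30 min 37 °C plus 30 min room-temperature dye loading; Detection: kinetic calcium dye fluorescence, Fluo-4 NW; Controls: per-plate positive and negative controls for Z′ factor.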
MrgX1 antag: antagonists of human MrgX1 receptor; Q96LB2; MRGX1-HEK293 calcium flux, Fluo-4, BAM8-22 antagonism; active compounds read low; B-score at 10 µM; 310,000 compounds, 1.3% hits; AID 588676;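 active = calcium-response B-score plate-corrected more than 3 library SD below zero, starting fluorescence within 5 deviations, no agonist response on first addition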;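 also: peak minus trough fluorescence over baseline after final BAM8-22 challenge near maximal dose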
RGS4 inh: inhibitors of human RGS4. HEK293 M3R/RGS4 inducible, Fluo-4 calcium flux; active compounds read high; triggered by carbachol at its EC20. B-score at 10 µM. 310,000 compounds, 0.45% hits. AID 463165;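 active = B-score, a plate-corrected calcium signal, over three deviations above library mean, with baseline fluorescence within five deviations of library mean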;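 also: RGS4 expression induced by doxycycline in cells with stable M3 receptor; B-score is computed from the integrated fluorescence ratio over baseline after carbachol; higher B-score means a larger calcium signal and so more RGS4 inhibition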
Target sequence (P49798 whole entry, looked up): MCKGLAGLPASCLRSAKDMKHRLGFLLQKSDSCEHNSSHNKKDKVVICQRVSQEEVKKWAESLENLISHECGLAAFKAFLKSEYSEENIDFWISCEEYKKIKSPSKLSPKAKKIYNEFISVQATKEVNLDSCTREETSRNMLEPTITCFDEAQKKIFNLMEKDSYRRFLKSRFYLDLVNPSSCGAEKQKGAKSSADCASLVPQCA
MrgX1 ag confirm: human MrgX1 agonism, re-confirmation screen | MrgX1-HEK293, Fluo-4 calcium fluorescence, FDSS | 600 compounds, 78% hits | activation, % at 10 µM | shares compounds with MrgX1 agonist;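 active = calcium signal rise, corrected for plate position, at least 3 library SD high, with starting brightness within 5 such deviations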
HEK293 Ca flux: counter-screen for MrgX1 antagonists: effect in parental HEK293 cells; shares compounds with MrgX1 antag; Fluo-4 calcium fluorescence, FDSS; fluorescence ratio F(max-min)/F0 at 10 µM; 4,000 compounds, 2% hits;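 active = duplicate-averaged calcium fluorescence ratio at least three times the standard deviation of buffer wells, a nonspecific response in parental cells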
HEK293 Ca counter: counter-screen for MrgX1 allosteric activators: effect in parental HEK293 cells; shares compounds with MrgX1 antag; parental HEK293 calcium flux, Fluo-4 fluorescence ratio; active compounds read high; fluorescence ratio F(max-min)/F0 at 10 µM; 4,000 compounds, 0.4% hits; AID 624114;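 active = calcium fluorescence ratio, averaged over duplicates, at least 3 SD of the buffer-well ratio, meaning a nonspecific response in receptor-free cells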;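 also: untransfected parental HEK293 lacking MrgX1 used as counterscreen for MrgX1 allosteric activators; fluorescence change taken during the second addition on a kinetic imager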
HEK293 Ca cntr2: counter-screen for MrgX1 activators: effect in parental HEK293 cells; fluorescence ratio F(max-min)/F0 at 10 µM; Fluo-4 calcium fluorescence (FDSS); active compounds read high; 4,000 compounds, 8.7% hits; shares compounds with MrgX1 antag;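 active = calcium fluorescence ratio at least three times the spread of buffer wells, meaning a non-specific response in parental cells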
Starred values were filed as active, the others as inactive; i = inactive; . = not tested or not shown.

SMILES	MrgX1 allo act	RGS4 pot	MrgX1 agonist	MrgX1 antag	RGS4 inh	MrgX1 ag confirm	HEK293 Ca flux	HEK293 Ca counter	HEK293 Ca cntr2
CCNc1nc(NC(C)C)nc(N(C#N)Cc2ccccc2)n1	i	i	42.1*	i	i	184.7%*	i	i	i
CSc1nc(Cl)cc(Nc2ccc(O)cc2)n1	i	i	i	i	i	.	.	.	.
Cc1ccccc1C(=O)NNC(=S)NC(=O)c1ccccc1	i	i	159*	i	i	755.5%*	i	i	146*
CCCOc1ncnc2c1[nH]c1ccccc12	i	i	i	i	i	.	.	.	.
CN(C)CCCNS(=O)(=O)c1ccc(NC2CCCCCC2)c([N+](=O)[O-])c1	i	i	i	i	i	.	.	.	.
O=C1Nc2ccccc2C(=O)C1(Cl)Cc1ccccc1 (stereo not given)	i	i	32.4*	i	i	199.1%*	i	i	i
O=C(NCc1ccc(Cl)cc1)c1ccc(NC(=O)C2CCCO2)cc1 (stereo not given)	i	i	i	i	i	.	.	.	.
CC(C)(C)C(=O)/C=c1\s/c(=C\c2ccc(-c3ccc([N+](=O)[O-])cc3)o2)c(=O)n1CC(=O)NC(N)=O	i	i	82.2*	i	i	464.0%*	0.017*	i	88.8*
CCOc1ccc(OCCC(=O)OCC(=O)Nc2ccc(Cl)cn2)cc1	i	i	i	i	i	.	.	.	.
O=C(Nc1nnc(-c2ccc(F)cc2)o1)c1cc(Cl)sc1Cl	i	i	114*	i	i	526.6%*	i	i	100*
Cc1ccc(-c2cc(NC(=O)CCl)n(-c3ccccc3)n2)cc1	i	i	35.4*	i	i	150.4%*	i	i	i
O=C1C(=O)N(Cc2cccs2)c2ccccc21	i	i	32.7*	i	i	184.8%*	i	i	i
Cc1onc(-c2ccccc2)c1C(=O)NC(=S)NNC(=O)c1ccc(O)cc1O	i	i	i	i	i	.	.	.	.
CCCN1C(=O)C(NC(C)=O)c2ccccc21 (stereo not given)	i	i	i	i	i	.	.	.	.
Cc1cccc([C@@H]2[C@@H]3C(=O)N(Cc4ccccc4)C(=O)[C@@H]3[C@]3(Cc4ccc(Cl)cc4)C(=O)N(c4ccc(Br)cc4)C(=O)N23)c1	i	i	i	i	i	.	.	.	.
C/C(=N\Nc1ncnc2sc(C)c(C)c12)c1ccccn1	i	i	72.3*	i	i	499.1%*	0.461*	i	101*
O=S(=O)(NCC1(N2CCOCC2)CCCCC1)c1ccc(Cl)cc1C(F)(F)F	i	i	87.6*	i	i	261.2%*	i	i	i
Cc1ccc(C(=O)NNC(=S)NC(=O)c2ccc(Cl)cc2Cl)cc1	i	i	131*	i	i	585.4%*	i	i	116*
CCOC(=O)c1sc(N/N=C/c2ccccc2)nc1C	i	i	i	i	i	.	.	.	.
Cc1ccc(-n2c(C)c(C)c3c(N)ncnc32)cc1	i	i	i	i	i	.	.	.	.
Cc1cccc(C(=O)NNC(=S)NC(=O)c2cccs2)c1	i	-7.14*	137*	i	i	647.1%*	i	i	122*
COc1ccc(CCNc2cc(C)nc(N)n2)cc1OC	i	i	44.6*	i	i	241.8%*	i	i	i
CN(C)c1nc(N)c(C(=O)N=C(N)N)nc1Cl	i	i	35.2*	i	i	169.6%*	i	i	i
Cn1c2ccccc2c(=O)c2c(=O)n(C3CCCCC3)c(-c3ccco3)nc21	i	i	90.8*	i	i	589.3%*	i	i	113*
COc1ccc2c(c1)CC/C(=C\Nc1ccc3c(c1)OCO3)C2=O	i	i	26.9*	i	i	i	i	i	i
SMILES	MrgX1 allo act	RGS4 pot	MrgX1 agonist	MrgX1 antag	RGS4 inh	MrgX1 ag confirm	HEK293 Ca flux	HEK293 Ca counter	HEK293 Ca cntr2
NC(=O)c1nsc(C(=O)N(c2cccc(F)c2)C(C(=O)NC2CCCC2)c2ccc(O)cc2)c1N (stereo not given)	i	i	i	i	i	.	.	.	.
CN(C)CCN1C(=O)C(=O)/C(=C(/O)c2ccc(S(=O)(=O)N3CCOCC3)cc2)C1c1ccc(F)cc1 (stereo not given)	i	i	i	i	i	.	.	.	.
CCOC(=O)Cc1csc(N/C(=N/S(=O)(=O)c2ccc(F)cc2F)c2ccccc2)n1	i	i	30*	i	i	181.5%*	i	i	i
Cc1onc(-c2ccccc2)c1C(=O)NC(=S)NNC(=O)c1ccccc1O	i	i	107*	i	i	713.6%*	i	i	132*
O=c1c2cc(Cl)ccc2nc(-c2ccc(Cl)c(Cl)c2)n1O	i	-7.68*	151*	i	i	718.9%*	i	i	122*
CCCc1ccc(C(=O)NC(=O)c2ccccc2O)cc1	i	i	60.6*	i	i	186.5%*	i	i	63.6*
Cc1ccc(N/C(N)=N/c2nc(C)cc(N3CCCCC3)n2)c(C)c1	i	i	34.4*	i	i	137.2%*	i	i	i
CCN1C(=O)[C@H]2[C@@H](c3ccc(C)cc3)N3C(=O)N(c4ccccc4)C(=O)[C@@]3(C)[C@H]2C1=O	i	i	i	i	i	.	.	.	.
O=C1CCCCCN1Sc1ccccc1	i	i	30.4*	i	i	122.8%*	i	i	i
O=C(C[n+]1ccc(-c2nnc3n2CCCCC3)cc1)c1ccc(Cl)cc1	i	i	i	i	i	.	.	.	.
CCOC(=O)N1CCN(S(=O)(=O)c2ccc(C(=O)NNc3nc4c(C)cccc4s3)cc2)CC1	i	i	i	i	i	.	.	.	.
Cc1ccn(CCC(=O)Nc2ccc(-c3ccno3)cc2)n1	i	i	i	i	i	.	.	.	.
Nc1ccc(-n2cnc3cc([N+](=O)[O-])ccc32)cc1	i	i	i	i	i	.	.	.	.
O=C(N/N=C/c1ccc(-c2ccccc2[N+](=O)[O-])o1)[C@H]1C[C@@H]1c1ccccc1	i	i	i	i	i	.	.	.	.
Cc1ccc(C(=O)NC(=S)NNC(=O)c2ccccc2[N+](=O)[O-])cc1	i	i	76.6*	i	i	412.7%*	i	i	78.3*
